Screening results as filed in PubChem.
E-selectin induc: E-selectin induction on HUVECs | P16581 | HUVEC E-selectin immunofluorescence imaging; normalized: neutral wells 0, TNF-alpha wells 100 | activation, % at 7.58 µM | 260,000 compounds, 0.37% hits | AID 686992;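 active means mean E-selectin-positive cell signal at least 10% of the positive control, reached in at least 60% of replicates, without over 20% cell loss; inconclusive means no rule given, readout overlaps actives, possibly toxicity-flagged; inactive means the rest, including those meeting only one limit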
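Test system: HUVEC; input: 3,000 HUVEC/well; measured by: immunofluorescence imaging; read-out: % PE-positive cells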
FGF22 binding: FGF22 (human) thermal shift binding; 340,000 compounds, 1.5% hits; Q9HCT0; activity (Tm shift, normalised), % at 9.99 µM; AID 651658; recombinant FGF22 thermal shift, SYPRO orange fluorescence; percent of sucrose octasulfate shift, DMSO zero;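 active means mean Tm shift, scaled 0 neutral to 100 positive control, at about 1.3% or above, every replicate too, limit read from the data; inconclusive means no clear call, values can overlap the other calls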
DENV2 CPE: DENV2-induced cell death inhibition | DENV2-infected cells, cytopathic effect rescue, plate reader | CPE inhibition, % at 9.99 µM | 350,000 compounds, 1.7% hits | AID 651640; in the data active means CPE inhibition above about 20%, passing the limit was not always enough; inconclusive means no clear call, values can overlap the other calls; tested in BHK-21 cells;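 further: 0% = median of neutral control wells and 100% = median of positive control wells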
ERAP1 inh: blocks human ERAP1 aminopeptidase activity; inhibition, % at 10.7 µM; Q9NZ08; 340,000 compounds, 0.15% hits; AID 652197; recombinant ERAP1, Leu-AMC fluorescence, 60 min;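 active means mean replicate inhibition of at least 30%, or all replicates individually reaching that 30% level; inactive means mean below 30% and not every replicate reaching it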;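 further: 0% = neutral control wells and 100% = L-leucinethiol positive control wells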
Target sequence (Q9NZ08 whole entry, looked up): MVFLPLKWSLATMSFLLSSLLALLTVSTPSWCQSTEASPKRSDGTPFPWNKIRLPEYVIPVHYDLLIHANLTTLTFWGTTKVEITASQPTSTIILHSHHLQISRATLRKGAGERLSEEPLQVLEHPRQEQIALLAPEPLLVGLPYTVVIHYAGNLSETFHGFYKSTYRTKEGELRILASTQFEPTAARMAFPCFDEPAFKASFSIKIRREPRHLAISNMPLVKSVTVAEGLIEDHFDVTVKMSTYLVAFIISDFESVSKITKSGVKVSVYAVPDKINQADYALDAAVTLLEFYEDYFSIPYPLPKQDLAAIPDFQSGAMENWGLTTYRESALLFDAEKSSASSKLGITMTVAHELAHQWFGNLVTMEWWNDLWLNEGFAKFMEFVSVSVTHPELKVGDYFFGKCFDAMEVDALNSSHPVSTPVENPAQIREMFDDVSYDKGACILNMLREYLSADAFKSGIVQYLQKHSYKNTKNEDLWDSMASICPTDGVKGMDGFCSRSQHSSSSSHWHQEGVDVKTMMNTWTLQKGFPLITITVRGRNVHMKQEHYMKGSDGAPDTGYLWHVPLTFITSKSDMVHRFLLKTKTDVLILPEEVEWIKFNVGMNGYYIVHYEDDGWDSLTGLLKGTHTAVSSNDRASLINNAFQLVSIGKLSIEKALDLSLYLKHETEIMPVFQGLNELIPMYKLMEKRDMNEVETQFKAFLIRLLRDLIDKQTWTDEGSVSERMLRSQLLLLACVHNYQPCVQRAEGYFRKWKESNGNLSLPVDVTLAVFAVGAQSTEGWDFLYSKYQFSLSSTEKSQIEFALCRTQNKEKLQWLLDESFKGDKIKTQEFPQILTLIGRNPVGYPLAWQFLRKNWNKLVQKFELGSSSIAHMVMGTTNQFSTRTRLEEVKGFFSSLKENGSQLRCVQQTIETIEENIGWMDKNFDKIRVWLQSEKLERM
CFTR F508del cor: CFTR F508del correction in bronchial cells. CFBE cells, YFP halide quenching; stimulated with forskolin plus potentiator P3; % fluorescence drop versus neutral controls. activity (quench increase), % at 7.58 µM. 350,000 compounds, 0.36% hits. AID 720511;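 active means mean added fluorescence quench of at least 8% versus neutral control, with both replicates also reaching 8%; inconclusive means only one of the mean or replicate conditions met; inactive means mean below 8% and not both replicates reaching 8%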;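 further: cells transiently co-express mutant CFTR-F508del with the halide-sensitive YFP; corrector assay measuring rescue of mutant channel to the surface after 24 h compound exposure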
Active calls of the source: *; ? = inconclusive; / = no result shown; ! = repeats disagree. Shown are actives, neighbours in structure and some others; about 3.7% of the full set was active somewhere.

SMILES	E-selectin induc	FGF22 binding	DENV2 CPE	ERAP1 inh	CFTR F508del cor
CC(C)CNC(=O)COc1ncnc2sccc12	1.3	0.5	1.3	0.3	-0.3
Cc1cc(C)c(C(=O)COC(=O)c2cccnc2Cl)c(C)c1	-0.8	43.5*	-3.0	1.6	-2.5
CN(C)CC(=O)N[C@H]1CC[C@@H](CCNC(=O)C2CCCC2)O[C@H]1CO	0.1	0.1	-4.9	-1.8	-4.2
CC[C@@]1(C(=O)OC)N[C@H](CN(C)C(=O)c2ccccc2)[C@@H]2C(=O)N(C)C(=O)[C@@H]21	-0.1	43.0*	-0.6	-0.6	-3.0
O=C(C[C@@H]1CC[C@H](NC(=O)C2CCOCC2)[C@@H](CO)O1)NCc1ccccc1Cl	-0.1	-0.2	-2.3	-0.8	-4.2
CSc1ccccc1C(=O)C1CCCN(Cc2cnn(-c3ccccc3)c2)C1 (configuration not stated)	/	43.3*	6.7	-3.8	6.8
O=C1CCCN1Cc1ccccc1	-0.2	-0.3	0.0	-0.2	-0.8
CC(O)CNC1c2ccccc2CC1O (configuration not stated)	0.3	/	62.9*	1.5	1.7
O=C1CCCc2[nH]c(-c3ccccc3)nc21	/	42.9*	1.1	2.1	-1.4
C[C@@H]1CN([C@@H](C)CO)C(=O)c2cc(NC(=O)CCCCCC(=O)Nc3ccccc3N)ccc2O[C@@H]1CN(C)C(=O)Nc1ccc2c(c1)OCO2	21.6	-0.1	29.9*	-1.9	-0.5
Cc1ccc(SCC(=O)NNC(=O)c2cncc(Br)c2)cc1	-0.1	0.1	33.6*	-1.1	-0.9
O=C1CC(c2ccccc2)CC(O)=C1C=Nc1ccccc1 (configuration not stated)	/	43.8*	-2.0	6.6	0.1
C[C@H](CO)N1C[C@H](C)[C@H](CN(C)S(=O)(=O)c2ccccc2)Oc2c(NC(=O)C3CC3)cccc2C1=O	0.1	-0.4	?	-0.3	-1.5
COC(=O)C1=C(C)NC(=O)/C1=C\c1cc(C)n(-c2ccccc2)c1C	10.4	43.1*	-5.0	4.0	0.4
C[C@@H]1CN([C@H](C)CO)C(=O)c2cc(NS(C)(=O)=O)ccc2O[C@@H]1CN(C)C(=O)Nc1ccc(F)cc1	/	-0.5	-11.7	2.1	-2.9
COc1ccc(N2C(=O)CCC2=O)c(OC)c1	-1.3	-0.4	-1.4	2.8	4.0
CCOC(=O)C(=O)N/N=C(/c1ccccc1)c1ccc(OC)cc1	1.6	-0.2	1.9	3.4	-1.7
COc1ccccc1NC(=O)c1ccc2c(c1)nnn2C	/	44.0*	-6.1	-3.1	1.5
Cc1ccc(Sc2nc(C)c([N+](=O)[O-])c(C)c2C#N)cc1	/	-0.2	28.9*	-2.8	-3.8
C[C@@H]1CCCCO[C@H](CN(C)S(=O)(=O)c2ccccc2)[C@@H](C)CN([C@@H](C)CO)C(=O)c2cc(NC(=O)Nc3cccc4ccccc34)ccc2O1	/	0.0	-8.0	-4.4	2.3
O=C(C[C@@H]1CC[C@H](NC(=O)Cc2cccnc2)[C@@H](CO)O1)Nc1ccccc1	-0.4	/	44.3*	1.1	-1.3
CN(Cc1ccccc1)C(=O)CN1C(=O)NC2(CCCC2)C1=O	/	0.1	0.7	-0.3	-1.3
COc1cc(O)c(C(CC(=O)N2CCCC(C)C2)c2cc(OC)c(OC)c(OC)c2)c(OC)c1 (configuration not stated)	-0.1	0.3	61.9*	4.4	-2.1
CC1(C)OC2CCN3C(C(O)COS3(=O)=O)C2O1 (configuration not stated)	/	0.0	130.9*	-2.1	2.8
Cc1coc2cc3oc(=O)c(CCC(=O)NCCCn4ccnc4)c(C)c3cc12	/	0.0	-12.3	2.1	3.1
SMILES	E-selectin induc	FGF22 binding	DENV2 CPE	ERAP1 inh	CFTR F508del cor
C/C=C/c1cnc2c(c1)C(=O)N([C@H](C)CO)C[C@@H](C)[C@@H](CN(C)C(=O)Nc1c(C)noc1C)O2	/	0.0	-0.1	1.7	0.0
O=C(c1ccccc1)N1CC[C@@H]2[C@H]1c1cc(C#CC3CCCCC3)ccc1N[C@@H]2CO	/	/	52.2*	2.9	-1.0
COc1ccc2c3c([nH]c2c1)[C@H](CO)N(Cc1ccccc1F)CC31CN(C(=O)C2CCCC2)C1	-0.1	-0.2	23.9*	2.1	?
CNC[C@H]1Oc2cc(C#Cc3ccccn3)ccc2S(=O)(=O)N([C@@H](C)CO)C[C@@H]1C	-0.1	-0.3	1.8	1.4	-0.3
C#Cc1ccc([C@@H]2C=C(C(=O)OCC=C)O[C@H](OCC)[C@H]2CCCO)cc1	0.2	-0.3	13.2	-0.4	-5.7
COc1cccc(-c2cc(C(=O)NC3CCCC3)c3ccccc3n2)c1	0.0	0.1	-1.4	-0.9	-0.1
COCc1cn(CC[C@@H]2CC[C@H](NC(=O)Nc3ccc(OC)cc3)[C@@H](CO)O2)nn1	-1.2	-0.1	?	-0.5	0.2
COc1cccc2c1C(=O)c1c(O)c3c(c(O)c1C2=O)C[C@@](O)(C(=O)CO)C[C@@H]3OC1CC(N)C(O)C(C)O1 (some centres not stated)	?	0.1	-1.1	5.8	13.8*
C[C@@H]1CN([C@H](C)CO)C(=O)c2ccccc2-c2ccccc2CO[C@@H]1CN(C)C(=O)[C@H]1CCCN1C	0.2	0.3	78.6*	0.3	0.5
Cc1ccc(C(=O)Nc2ccc(C(F)(F)F)n(C)c2=O)cc1	/	/	-4.3	1.4	2.7
CC(C)C[C@H]1CN([C@@H](CC(C)C)CN2CCC[C@@H]2CN2C(=S)NC[C@@H]2Cc2ccc(O)cc2)C(=S)N1CCc1ccccc1	-0.3	-0.1	3.4	/	8.8*
Nc1ccn([C@H]2C[C@H](O)[C@@H](CO)O2)c(=O)n1	-0.3	-0.2	4.2	-1.4	8.0*!
C[C@@H]1CN([C@@H](C)CO)C(=O)c2cc(NS(=O)(=O)c3cccs3)ccc2O[C@@H]1CN(C)C(=O)Nc1ccc2c(c1)OCO2	36.0*	-0.2	-1.3	-1.9	0.7
COc1ccc(S(=O)(=O)Nc2ccc3c(c2)CC(=O)N([C@H](C)CO)C[C@H](C)[C@@H](CN(C)C(=O)Nc2ccc(C(F)(F)F)cc2)O3)cc1	-3.1	-0.7	-2.2	1.0	-2.4
